From PMC8897208 (Acta Pharmaceutica Sinica. B, 2021) come the findings set out here.

One assay has as its target HDAC9 (Homo sapiens, UniProt Q9UKV0). Kind of assay: HDACs selectivity assay. The class given is biochemical. Summed up: (§1)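 Enzyme selectivity panel was run by an outside contract lab to its standard assay protocols. IC50 values came from dose–response fitting of the data points. Each experiment was done independently at least three times.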
Assay [1] concerns the target T1, SIRT6 (Homo sapiens, UniProt Q8N6T7). Kind of assay: FDL assay of SIRT6 deacetylation on H3K9Ac peptide. The class given is biochemical. Summed up:
(§2)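 Recombinant SIRT6 was expressed in E. coli BL21 in LB with 100 μg/mL ampicillin at 37 °C. Expression was induced with 0.5 mmol/L IPTG at OD600 0.8, then grown 18 h at 16 °C and purified by an earlier method.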

The target of assay [2] is T1, SIRT6. Kind of assay: Fluor de Lys. The class given is biochemical. Summed up: as §2
For another assay, the target named is T2, HDAC8 (Homo sapiens, UniProt Q9BY41).
T2 sequence (Q9BY41 1-377): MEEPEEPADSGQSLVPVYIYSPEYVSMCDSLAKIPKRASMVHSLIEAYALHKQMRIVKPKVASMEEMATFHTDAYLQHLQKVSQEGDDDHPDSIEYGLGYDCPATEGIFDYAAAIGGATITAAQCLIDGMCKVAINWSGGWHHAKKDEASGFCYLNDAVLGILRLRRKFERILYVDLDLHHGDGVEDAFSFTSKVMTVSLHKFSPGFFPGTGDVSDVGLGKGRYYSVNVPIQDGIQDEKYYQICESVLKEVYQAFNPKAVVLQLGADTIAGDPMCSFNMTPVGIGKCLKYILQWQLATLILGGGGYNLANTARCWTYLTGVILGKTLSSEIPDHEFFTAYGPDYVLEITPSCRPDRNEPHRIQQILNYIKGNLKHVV
Description: HDACs selectivity assay. The class given is biochemical. Summed up: as §1

Assay [3] concerns SIRT6 mutants (Y5A, T57A, P62A, D63A, P67A, H68A, V70A, P80A, K81A, Y257A). Description: FDL assay on SIRT6 Pocket Z mutants. The class given is biochemical, human. In a few lines: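 SIRT6 point mutants were made by site-directed mutagenesis. Each plasmid was expressed separately in E. coli BL21 (LB, 100 μg/mL ampicillin, 37 °C), induced with 0.5 mmol/L IPTG at OD600 0.8 for 18 h at 16 °C, and purified as for wild type.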

A further assay has as its system BXPC-3 cells. Description: Migration assay by wound healing. The class given is cell-based. To be noted: for relative migration rate (wound healing): control ~0.60.
The target in another assay is T3, HDAC6 (Homo sapiens, UniProt Q9UBN7).
T3 sequence (Q9UBN7 1-1215): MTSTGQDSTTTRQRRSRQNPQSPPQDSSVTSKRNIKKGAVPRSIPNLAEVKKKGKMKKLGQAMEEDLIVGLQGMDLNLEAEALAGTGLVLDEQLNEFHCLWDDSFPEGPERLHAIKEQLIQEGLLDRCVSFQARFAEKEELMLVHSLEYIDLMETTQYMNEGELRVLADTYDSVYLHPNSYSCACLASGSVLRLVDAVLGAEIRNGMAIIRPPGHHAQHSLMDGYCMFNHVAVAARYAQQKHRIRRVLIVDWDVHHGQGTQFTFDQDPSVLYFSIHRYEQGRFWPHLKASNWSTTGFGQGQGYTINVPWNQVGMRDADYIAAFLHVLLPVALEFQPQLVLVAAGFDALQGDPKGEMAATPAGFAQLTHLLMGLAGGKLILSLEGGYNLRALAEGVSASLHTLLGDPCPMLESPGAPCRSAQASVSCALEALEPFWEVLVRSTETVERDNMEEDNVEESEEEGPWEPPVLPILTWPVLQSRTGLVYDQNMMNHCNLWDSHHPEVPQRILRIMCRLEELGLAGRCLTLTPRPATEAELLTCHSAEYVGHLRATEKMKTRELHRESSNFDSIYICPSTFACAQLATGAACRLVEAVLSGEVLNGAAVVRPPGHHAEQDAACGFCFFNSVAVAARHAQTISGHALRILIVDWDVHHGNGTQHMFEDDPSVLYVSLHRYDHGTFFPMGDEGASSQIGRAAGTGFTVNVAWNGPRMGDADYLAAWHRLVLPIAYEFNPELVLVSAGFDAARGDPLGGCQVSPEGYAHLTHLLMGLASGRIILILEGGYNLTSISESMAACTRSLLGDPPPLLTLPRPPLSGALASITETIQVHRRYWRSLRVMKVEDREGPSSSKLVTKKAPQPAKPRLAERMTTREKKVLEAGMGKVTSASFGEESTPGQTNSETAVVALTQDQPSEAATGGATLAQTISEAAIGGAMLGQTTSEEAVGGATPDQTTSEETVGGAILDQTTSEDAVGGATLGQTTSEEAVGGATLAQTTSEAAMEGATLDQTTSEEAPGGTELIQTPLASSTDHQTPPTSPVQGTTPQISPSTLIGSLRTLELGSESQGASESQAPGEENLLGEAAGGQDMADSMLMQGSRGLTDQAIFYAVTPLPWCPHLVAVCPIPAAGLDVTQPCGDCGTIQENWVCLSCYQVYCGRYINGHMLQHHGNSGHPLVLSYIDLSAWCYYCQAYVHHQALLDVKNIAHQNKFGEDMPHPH
Description: HDACs selectivity assay. In kind it is biochemical. Summed up:
as §1

A further assay has as its target T4, SIRT5 (residues 34–302) (Homo sapiens, UniProt Q9NXA8).
T4 sequence (Q9NXA8 34-302): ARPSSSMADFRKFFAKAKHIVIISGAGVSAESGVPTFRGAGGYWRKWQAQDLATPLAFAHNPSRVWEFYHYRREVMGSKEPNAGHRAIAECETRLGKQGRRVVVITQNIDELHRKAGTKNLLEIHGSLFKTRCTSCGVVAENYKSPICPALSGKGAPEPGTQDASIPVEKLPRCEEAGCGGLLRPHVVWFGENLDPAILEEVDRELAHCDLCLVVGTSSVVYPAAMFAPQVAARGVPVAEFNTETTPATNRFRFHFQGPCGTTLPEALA
Kind of assay: Selectivity FDL deacetylation assay. The class given is biochemical.

Assay [4] concerns the target T1, SIRT6. Kind of assay: HPLC assay of SIRT6 deacetylation on H3K9Ac. In kind it is biochemical. To be noted: 50 μmol/L JYQ-42, H3K9Ac peptide.
The target of the next assay is HDAC5 (Homo sapiens, UniProt Q9UQL6). Description: HDACs selectivity assay. The class given is biochemical. In a few lines:
as §1

Bounds are passed on as bounds.

T1 sequence (Q8N6T7 whole entry): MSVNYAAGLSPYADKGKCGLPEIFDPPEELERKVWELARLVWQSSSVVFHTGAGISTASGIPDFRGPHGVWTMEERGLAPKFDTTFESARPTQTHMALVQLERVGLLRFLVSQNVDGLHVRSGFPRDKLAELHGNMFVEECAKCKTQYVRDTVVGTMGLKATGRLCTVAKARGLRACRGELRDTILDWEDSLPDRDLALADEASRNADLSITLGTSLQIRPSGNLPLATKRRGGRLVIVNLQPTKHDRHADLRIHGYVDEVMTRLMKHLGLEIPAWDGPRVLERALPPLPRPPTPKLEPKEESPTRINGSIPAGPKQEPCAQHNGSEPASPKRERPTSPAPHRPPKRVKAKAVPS
Chain of HDAC9 (Q9UKV0 whole entry): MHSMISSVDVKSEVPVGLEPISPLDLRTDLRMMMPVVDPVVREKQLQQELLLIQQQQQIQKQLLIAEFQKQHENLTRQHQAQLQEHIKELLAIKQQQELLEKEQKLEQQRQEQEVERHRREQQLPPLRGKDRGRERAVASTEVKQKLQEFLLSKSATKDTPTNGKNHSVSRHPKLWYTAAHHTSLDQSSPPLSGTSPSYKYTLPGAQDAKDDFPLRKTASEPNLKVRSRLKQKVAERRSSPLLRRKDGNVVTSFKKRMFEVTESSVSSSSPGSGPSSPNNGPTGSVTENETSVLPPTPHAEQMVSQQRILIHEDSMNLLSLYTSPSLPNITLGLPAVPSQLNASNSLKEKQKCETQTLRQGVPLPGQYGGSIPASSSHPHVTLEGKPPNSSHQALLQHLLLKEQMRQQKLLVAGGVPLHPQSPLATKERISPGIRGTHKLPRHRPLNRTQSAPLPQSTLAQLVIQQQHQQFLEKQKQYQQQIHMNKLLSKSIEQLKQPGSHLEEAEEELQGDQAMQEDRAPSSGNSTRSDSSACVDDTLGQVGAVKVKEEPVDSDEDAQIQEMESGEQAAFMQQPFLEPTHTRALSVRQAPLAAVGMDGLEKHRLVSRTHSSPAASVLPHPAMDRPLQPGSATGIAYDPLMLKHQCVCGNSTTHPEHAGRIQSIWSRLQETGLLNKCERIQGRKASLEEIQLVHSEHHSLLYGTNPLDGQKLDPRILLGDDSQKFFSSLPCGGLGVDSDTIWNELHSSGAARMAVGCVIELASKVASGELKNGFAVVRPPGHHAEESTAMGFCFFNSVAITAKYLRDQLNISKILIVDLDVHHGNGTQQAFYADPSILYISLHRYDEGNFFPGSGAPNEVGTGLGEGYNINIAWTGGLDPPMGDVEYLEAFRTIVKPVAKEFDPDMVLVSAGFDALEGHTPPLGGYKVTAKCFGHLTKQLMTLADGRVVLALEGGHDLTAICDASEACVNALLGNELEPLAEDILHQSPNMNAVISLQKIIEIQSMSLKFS
Chain of HDAC5 (Q9UQL6 whole entry): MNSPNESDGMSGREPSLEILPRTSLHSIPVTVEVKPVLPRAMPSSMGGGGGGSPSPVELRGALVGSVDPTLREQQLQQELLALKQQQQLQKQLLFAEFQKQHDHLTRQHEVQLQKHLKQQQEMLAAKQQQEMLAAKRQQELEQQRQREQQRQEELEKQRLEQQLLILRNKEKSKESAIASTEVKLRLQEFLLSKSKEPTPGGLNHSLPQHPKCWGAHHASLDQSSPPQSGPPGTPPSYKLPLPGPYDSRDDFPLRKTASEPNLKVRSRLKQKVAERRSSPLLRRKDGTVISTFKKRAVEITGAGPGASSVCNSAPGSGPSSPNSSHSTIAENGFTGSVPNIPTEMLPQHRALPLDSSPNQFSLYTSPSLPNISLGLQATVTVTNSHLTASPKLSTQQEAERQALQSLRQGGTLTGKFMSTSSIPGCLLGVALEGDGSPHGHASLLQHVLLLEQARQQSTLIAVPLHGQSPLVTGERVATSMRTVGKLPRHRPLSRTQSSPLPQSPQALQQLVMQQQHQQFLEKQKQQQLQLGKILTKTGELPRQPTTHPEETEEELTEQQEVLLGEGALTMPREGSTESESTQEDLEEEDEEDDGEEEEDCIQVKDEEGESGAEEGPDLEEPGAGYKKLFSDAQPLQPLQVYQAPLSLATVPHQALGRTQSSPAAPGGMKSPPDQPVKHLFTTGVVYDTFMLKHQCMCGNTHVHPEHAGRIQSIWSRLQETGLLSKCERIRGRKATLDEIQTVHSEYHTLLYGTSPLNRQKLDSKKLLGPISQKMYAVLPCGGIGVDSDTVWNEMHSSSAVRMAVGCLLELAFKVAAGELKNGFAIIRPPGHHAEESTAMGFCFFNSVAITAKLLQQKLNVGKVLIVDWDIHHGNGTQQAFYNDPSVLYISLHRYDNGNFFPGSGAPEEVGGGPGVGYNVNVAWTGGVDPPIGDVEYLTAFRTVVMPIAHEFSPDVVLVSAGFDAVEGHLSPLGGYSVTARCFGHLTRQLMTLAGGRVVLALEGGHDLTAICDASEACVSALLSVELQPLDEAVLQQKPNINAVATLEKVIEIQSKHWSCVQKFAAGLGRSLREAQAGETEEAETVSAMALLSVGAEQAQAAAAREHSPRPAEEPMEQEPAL

In general, IC50 refers to the concentration at which inhibition is half-maximal. In the case of `Nc1nonc1-n1cc(C(=O)N/N=C/c2cc(Cl)cc(C(F)(F)F)c2)nn1` [JYQ-42], the half-maximal inhibitory concentration (IC50) against HDAC9 was more than 100 µM; against SIRT6 [2] it was 2330 ± 170 nM; on HDAC8 it was more than 100 µM; on HDAC6, more than 100 µM; against SIRT5 (residues 34–302), more than 100 µM; on HDAC5, more than 100 µM. Also, at SIRT6 [1], the “inhibition ratio at 50 μmol/L on H3K9Ac” value was found to be 90.7%. In addition, the “inhibition ratio at 50 μmol/L” value on SIRT6 [2] (FDL assay, substrate Ac-RHKK-Ac-AMC, 50 μmol/L compound) was found to be 85.3%. Moreover, the Effect result on SIRT6 [2] (SIRT6 (Table 2)) was “Inhibition”. Besides, the “IC50 values on SIRT6 mutants” value in assay [3] (Y5A, T57A, P62A, D63A, P67A, H68A, V70A, P80A, K81A, Y257A versus wild type) is on record as “increased”. Besides, the “inhibition of SIRT6 deacetylation, T57A and H68A mutants” value in assay [3] (mutations T57A and H68A) was “completely disrupted JYQ-42 inhibition”. For the same compound, the “relative migration rate (wound healing)” value is reported as ~ 0.3 in the assay with BXPC-3 cells (BXPC-3, 10 μmol/L JYQ-42, 24 h); ~ 0.24 with BXPC-3 cells (BXPC-3, 20 μmol/L JYQ-42, 24 h); ~ 0.10 in the assay with BXPC-3 cells (BXPC-3, 40 μmol/L JYQ-42, 24 h). Moreover, in the assay on BXPC-3 cells (BXPC-3, 40 μmol/L JYQ-42 in the presence of 0.5 mmol/L ADPr), the “migration with ADPr co-treatment (wound healing)” value is reported as “no influence on the migration”. Also, the “amount of H3K9-free lysine peptides by HPLC” value on SIRT6 [4] was “decreased prominently”.
